The source of these data is ChEMBL document CHEMBL1142349, “Molecular modeling study and synthesis of novel pyrrolo[2,3-d]pyrimidines and pyrrolotriazolopyrimidines of expected antitumor and radioprotective activities” (Bioorg Med Chem, 2008).

Experiment [1] deals with Mus musculus. The experiment is described as follows: Radioprotective activity against gamma-irradiated Swiss albino mouse assessed as reduction of plasma lipid peroxide level at 150 mg/kg, ip after 7 days. Type of experiment: functional. Particulars: route intraperitoneal. Summed up: (§1)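 Female Swiss albino mice (25–30 g) were dosed ip at 150 mg/kg in CMC every other day ×3 over 7 days. Each dose was given 30 min before 6 Gy whole-body γ-irradiation (Cs-137, 0.86 Gy/min). Mice were fasted 16 h and bled by heart puncture 1 day after the last irradiation. Plasma lipid peroxide was measured as MDA (Yoshioka). Values are mean ± SE, n=8, as % change from control, with t test.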

Experiment [2] deals with Mus musculus. The experiment in a line: Radioprotective activity against gamma-irradiated Swiss albino mouse assessed as increase in blood glutathione level at 150 mg/kg, ip after 7 days relative to control. The settings on record: route intraperitoneal.
Experiment [3] relates to Mus musculus. The experiment in a line: Radioprotective activity against gamma-irradiated Swiss albino mouse assessed as increase in blood glutathione level at 150 mg/kg, ip after 7 days. The settings on record: route intraperitoneal.
In experiment [4] the test system is Mus musculus. The experiment in a line: Radioprotective activity against gamma-irradiated Swiss albino mouse assessed as reduction of plasma lipid peroxide level at 150 mg/kg, ip after 7 days relative to control. It is filed as functional. Details: scale not given: the % may be the effect or the level left. The settings on record: route intraperitoneal. Summed up: as §1

In experiment [5] the test system is Ehrlich. The experiment is described as follows: Cytotoxicity against mouse Ehrlich Ascites carcinoma assessed as non viable cells at 25 umol/mL after 2 hrs by trypan blue exclusion assay. It is filed as functional. Put shortly:
(§2)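 EAC cells at 2.5 × 10^6/ml in saline. Compounds were dissolved in DMSO:saline (7:3). 100 µL cell suspension was mixed with compound and made to 1 mL with saline, giving final 200, 100, 75, 50 and 25 µM. Incubated 2 h at 37 °C. Trypan blue exclusion gave % non-viable cells. IC50 was read from the survival-ratio vs concentration curve.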

The subject of experiment [6] is Ehrlich. The experiment in a line: Cytotoxicity against mouse Ehrlich Ascites carcinoma assessed as non viable cells at 100 umol/mL after 2 hrs by trypan blue exclusion assay. It is filed as functional. Summed up: as §2
The test system of experiment [7] is Ehrlich. The experiment in a line: Cytotoxicity against mouse Ehrlich Ascites carcinoma assessed as non viable cells at 200 umol/mL after 2 hrs by trypan blue exclusion assay. It is filed as functional. Put shortly: as §2
The nature of experiment [8]: Cytotoxicity against mouse Ehrlich Ascites carcinoma after 2 hrs by trypan blue exclusion assay. Type of experiment: functional. Summed up:
as §2

The subject of experiment [9] is Ehrlich. The experiment in a line: Cytotoxicity against mouse Ehrlich Ascites carcinoma assessed as non viable cells at 50 umol/mL after 2 hrs by trypan blue exclusion assay. It is filed as functional. Put shortly:
as §2

Experiment [10] relates to Ehrlich. The experiment in a line: Cytotoxicity against mouse Ehrlich Ascites carcinoma assessed as non viable cells at 75 umol/mL after 2 hrs by trypan blue exclusion assay. It is filed as functional. Summed up:
as §2

In the case of `NS(=O)(=O)c1ccc(-n2cc(-c3ccccc3)c3/c(=N/C(=O)c4ccc(Cl)cc4)n(NC(=O)c4ccc(Cl)cc4)cnc32)cc1`, the Activity in the experiment with Mus musculus [1] was 80.3 µmol/mL; in the experiment on Mus musculus [2], 386%; in the experiment on Mus musculus [3], 304 mg/dL; with Mus musculus [4] it was 101%.

With `N#Cc1c(-c2ccccc2)cn(-c2ccc(S(N)(=O)=O)cc2)c1N`, the Activity with Ehrlich [5] is 40%; with Ehrlich [6], 100%; in the experiment on Ehrlich [7] it was 100%; in the experiment on Ehrlich [9], 80%; with Ehrlich [10] it was 100%. Besides, in experiment [8], the midpoint of inhibition, the IC50, lay at 88.8 µM.

For `COc1cccc2c1C(=O)c1c(O)c3c(c(O)c1C2=O)C[C@@](O)(C(=O)CO)C[C@@H]3O[C@H]1C[C@H](N)[C@H](O)[C@H](C)O1` [DOXORUBICIN], the Activity with Ehrlich [5] is 20%; in the experiment on Ehrlich [6] it was 75%; with Ehrlich [7] it was 100%; in the experiment on Ehrlich [9] it was 55%; with Ehrlich [10], 64%. Also, in experiment [8], the IC50 (as a rule, the midpoint of a concentration-inhibition curve) came to 81.5 µM.

With `N#CCc1nc2c3c(-c4ccccc4)cn(-c4ccc(S(N)(=O)=O)cc4)c3ncn2n1`, the Activity is 0% in the experiment with Ehrlich [5]; 80% in the experiment on Ehrlich [6]; 90% with Ehrlich [7]; 0% with Ehrlich [9]; 15% with Ehrlich [10]. Further, half-maximal inhibition in [8] (IC50) was put at 90.2 µM.

Turning to `CC(=O)NS(=O)(=O)c1ccc(-n2cc(-c3ccccc3)c3c2ncn2nc(C)nc32)cc1`, the Activity in the experiment on Ehrlich [5] amounted to 0%; with Ehrlich [6], 80%; with Ehrlich [7], 100%; with Ehrlich [9], 5%; in the experiment on Ehrlich [10], 20%. Further, the half-inhibitory concentration (IC50) in experiment [8] was found to be 75.8 µM.

`NS(=O)(=O)c1ccc(-n2cc(-c3ccccc3)c3c2ncn2nc(S)nc32)cc1`: the Activity is recorded as 0% with Ehrlich [5]; 80% with Ehrlich [6]; 80% in the experiment on Ehrlich [7]; 0% with Ehrlich [9]; 20% with Ehrlich [10]. This compound had an IC50 in experiment [8] of 90.2 µM.

For the compound `NS(=O)(=O)c1ccc(-n2cc(-c3ccccc3)c3c2ncn2ncnc32)cc1`, the Activity in the experiment on Ehrlich [5] is given as 0%; with Ehrlich [6] it was 60%; with Ehrlich [7] it was 90%; in the experiment on Ehrlich [9], 0%; in the experiment with Ehrlich [10] it was 15%. 100 µM corresponded to half-maximal inhibition in [8] (IC50).

For `N#Cc1c(N)nn2cnc3c(c(-c4ccccc4)cn3-c3ccc(S(N)(=O)=O)cc3)c12`, the Activity with Ehrlich [5], in the experiment with Ehrlich [6], in the experiment with Ehrlich [7], in the experiment on Ehrlich [9] and in the experiment with Ehrlich [10] was 0% each time. For the same compound, the half-maximal inhibitory concentration (IC50) in [8] was over 200 µM.

With `N=c1c2c(-c3ccccc3)cn(-c3ccc(S(N)(=O)=O)cc3)c2ncn1NC(=S)Nc1ccccc1`, the Activity with Ehrlich [5] was found to be 50%; with Ehrlich [6] it was 95%; in the experiment on Ehrlich [7] it was 100%; with Ehrlich [9], 60%; in the experiment with Ehrlich [10], 80%. The compound further came in with a half-inhibitory concentration (IC50) in experiment [8] of 26.5 µM.

As to `NS(=O)(=O)c1ccc(-n2cc(-c3ccccc3)c3c2ncn2nc(-c4ccccc4)nc32)cc1`, the Activity in the experiment on Ehrlich [5], in the experiment on Ehrlich [6], with Ehrlich [7], in the experiment on Ehrlich [9] and in the experiment with Ehrlich [10] was 0% in each case. The half-maximal inhibitory concentration (IC50) in experiment [8] was over 200 µM.
